Test results published in ChEMBL document CHEMBL1123503, “Synthesis and biological activity of 3-amino-5-(3,5-diamino-6-chloropyrazin-2-yl)-1,2,4-oxadiazole: an amiloride prodrug” (1986).
Values joined by “and” are separate entries in the source; they are usually repeats but may differ in a detail not shown here. Equal entries are not always repeated.

Key:
Rattus norvegicus [1] = experiment: Compound was evaluated for diuretic activity determined by the ability to induce electrolytic excretion (Na+) at a time period of 0-24 hr for dose 9 mg/kg; assay type: functional, Urine
In short: (§1)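 Female Sprague-Dawley rats weighing 160-170 g were dosed orally at 3, 9, 27 or 81 mg/kg, housed three per cage, with three cages per dose. Urinary Na+, K+ and Cl- (mequiv × 100) and urine volume (mL) were measured over 0-5 h and 0-24 h after dosing. A placebo group was run alongside.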

Rattus norvegicus [2] = experiment: Compound was evaluated for diuretic activity determined by the ability to induce electrolytic excretion (Na+) at a time period of 0-24 hr for dose 3 mg/kg; assay type: functional, Urine; in short: as §1
Rattus norvegicus [3] = experiment: Compound was evaluated for diuretic activity determined by the ability to induce electrolytic excretion (K+) at a time period of 0-5 hr for dose 3 mg/kg; assay type: functional, Urine; in short: as §1
Rattus norvegicus [4] = experiment: Compound was evaluated for diuretic activity determined by the ability to induce electrolytic excretion (Cl-) at a time period of 0-5 hr for dose 27 mg/kg; assay type: functional, Urine; in short: as §1
Rattus norvegicus [5] = experiment: Compound was evaluated for diuretic activity determined by the ability of to induce electrolytic excretion (Cl-) at a time period of 0-24 hr for dose 3 mg/kg; assay type: functional, Urine; in short: as §1
Rattus norvegicus [6] = experiment: Compound was evaluated for diuretic activity determined by the ability to induce electrolytic excretion (Na+) at a time period of 0-5 hr for dose 27 mg/kg; assay type: functional, Urine; in short: as §1
Rattus norvegicus [7] = experiment: Compound was evaluated for diuretic activity determined by the ability to induce electrolytic excretion (Cl-) at a time period of 0-24 hr for dose 27 mg/kg; assay type: functional, Urine; in short: as §1
Rattus norvegicus [8] = experiment: Compound was evaluated for diuretic activity determined by the ability to induce electrolytic excretion (K+) at a time period of 0-5 hr for dose 81 mg/kg; assay type: functional, Urine; in short: as §1
Canis familiaris [9] = experiment: Diuretic activity in mongrel dog was determined by the ability to induce electrolytic excretion (Na+) at a time period of 0-5 hr after administration of 5 mg/kg dose.
Canis familiaris [10] = experiment: Diuretic activity in mongrel dog was determined by the ability to induce electrolytic excretion (CL-) at a time period of 0-5 hr after administration of 5 mg/kg dose.
Rattus norvegicus [11] = experiment: Compound was evaluated for diuretic activity determined by the ability to induce electrolytic excretion (Na+) at a time period of 0-24 hr for dose 27 mg/kg; assay type: functional, Urine; in short: as §1
Canis familiaris [12] = experiment: Diuretic activity in mongrel dog was determined by the ability to induce electrolytic excretion (K+) at a time period of 0-5 hr after administration of 5 mg/kg dose.
Canis familiaris [13] = experiment: Compound was evaluated for percentage recovery from urine after administration of 0.3 mg/kg dose; assay type: functional, organism-based; set-up: dose 0.3 mg/kg; settings: Canis lupus familiaris
In short: (§2)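 Catheterized mongrel dogs (average 14-16 kg, 6 per group) were given oral doses of 0.1-1.0 mg/kg. Urine was collected at 0-6 h and 6-24 h. Each 1-mL aliquot was partitioned between saturated Na2CO3 and ethyl acetate, and the organic phase was back-extracted into 0.5 N HCl. Amiloride in the acid phase was read spectrofluorometrically (excitation 365 nm, emission 420 nm). Results are mean ± SD, with % recovery.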

Rattus norvegicus [14] = experiment: Compound was evaluated for diuretic activity determined by the ability to induce electrolytic excretion (Cl-) at a time period of 0-5 hr for dose 9 mg/kg; assay type: functional, Urine; in short: as §1
Rattus norvegicus [15] = experiment: Compound was evaluated for diuretic activity determined by the ability to induce electrolytic excretion (K+) at a time period of 0-24 hr for dose 3 mg/kg; assay type: functional, Urine; in short: as §1
Rattus norvegicus [16] = experiment: Compound was evaluated for diuretic activity determined by the ability to induce electrolytic excretion (K+) at a time period of 0-24 hr for dose 9 mg/kg; assay type: functional, Urine; in short: as §1
Rattus norvegicus [17] = experiment: Compound was evaluated for diuretic activity determined by the ability to induce electrolytic excretion (Na+) at a time period of 0-5 hr for dose 3 mg/kg; assay type: functional, Urine; in short: as §1
Rattus norvegicus [18] = experiment: Compound was evaluated for diuretic activity determined by the ability to induce electrolytic excretion (Na+) at a time period of 0-5 hr for dose 81 mg/kg; assay type: functional, Urine; in short: as §1
Rattus norvegicus [19] = experiment: Compound was evaluated for diuretic activity determined by the ability to induce electrolytic excretion (Na+) at a time period of 0-5 hr for dose 9 mg/kg; assay type: functional, Urine; in short: as §1
Rattus norvegicus [20] = experiment: Compound was evaluated for diuretic activity determined by the ability to induce electrolytic excretion (K+) at a time period of 0-5 hr for dose 27 mg/kg; assay type: functional, Urine; in short: as §1
Rattus norvegicus [21] = experiment: Urine volumes in Sprague-Dawley rats was determined at time period of 0-5 hours dose 27 mg/kg; assay type: functional; in short: as §1
Rattus norvegicus [22] = experiment: Urine volumes in Sprague-Dawley rats was determined at time period of 0-5 hours dose 3 mg/kg; assay type: functional; in short: as §1
Rattus norvegicus [23] = experiment: Compound was evaluated for diuretic activity determined by the ability to induce electrolytic excretion (Na+) at a time period of 0-24 hr for dose 81 mg/kg; assay type: functional, Urine; in short: as §1
Rattus norvegicus [24] = experiment: Compound was evaluated for diuretic activity determined by the ability to induce electrolytic excretion (Cl-) at a time period of 0-24 hr for dose 81 mg/kg; assay type: functional, Urine; in short: as §1
Canis familiaris [25] = experiment: Compound was evaluated for urinary levels (mg) after administration at time period
Rattus norvegicus [26] = experiment: Urine volumes in Sprague-Dawley rats was determined at time period of 0-5 hours dose 81 mg/kg; assay type: functional; in short: as §1
Rattus norvegicus [27] = experiment: Compound was evaluated for diuretic activity determined by the ability to induce electrolytic excretion (Cl-) at a time period of 0-5 hr for dose 81 mg/kg; assay type: functional, Urine; in short: as §1
Rattus norvegicus [28] = experiment: Compound was evaluated for diuretic activity determined by the ability to induce electrolytic excretion (K+) at a time period of 0-24 hr for dose 27 mg/kg; assay type: functional, Urine; in short: as §1
Rattus norvegicus [29] = experiment: Compound was evaluated for diuretic activity determined by the ability to induce electrolytic excretion (K+) at a time period of 0-24 hr for dose 81 mg/kg; assay type: functional, Urine; set-up: unit: mequiv × 100; in short: as §1
Rattus norvegicus [30] = experiment: Compound was evaluated for diuretic activity determined by the ability to induce electrolytic excretion (Cl-) at a time period of 0-24 hr for dose 9 mg/kg; assay type: functional, Urine; in short: as §1
Canis familiaris [31] = experiment: Compound was evaluated for percentage recovery from urine after administration of 0.1 mg/kg dose; assay type: functional, organism-based; set-up: dose 0.1 mg/kg; settings: Canis lupus familiaris; in short: as §2
Rattus norvegicus [32] = experiment: Urine volumes in Sprague-Dawley rats was determined at time period of 0-5 hours dose 9 mg/kg; assay type: functional; in short: as §1
Rattus norvegicus [33] = experiment: Compound was evaluated for diuretic activity determined by the ability to induce electrolytic excretion (K+) at a time period of 0-5 hr for dose 9 mg/kg; assay type: functional, Urine; in short: as §1
Rattus norvegicus [34] = experiment: Compound was evaluated for diuretic activity determined by the ability to induce electrolytic excretion (Cl-) at a time period of 0-5 hr for dose 3 mg/kg; assay type: functional, Urine; in short: as §1

Nc1noc(-c2nc(Cl)c(N)nc2N)n1
Diuretic effect (Rattus norvegicus [1]): 269
Diuretic effect (Rattus norvegicus [2]): 184
Diuretic effect (Rattus norvegicus [3]): 7
Diuretic effect (Rattus norvegicus [4]): 32
Diuretic effect (Rattus norvegicus [5]): 152
Diuretic effect (Rattus norvegicus [6]): 67
Diuretic effect (Rattus norvegicus [7]): 258
Diuretic effect (Rattus norvegicus [8]): 5
Diuretic effect (Canis familiaris [9]): 6.5
Diuretic effect (Canis familiaris [10]): 4.3
Diuretic effect (Rattus norvegicus [11]): 292
Diuretic effect (Canis familiaris [12]): 0.9
Recovery (Canis familiaris [13]): 24.2%
Diuretic effect (Rattus norvegicus [14]): 35
Diuretic effect (Rattus norvegicus [15]): 79
Diuretic effect (Rattus norvegicus [16]): 102
Diuretic effect (Rattus norvegicus [17]): 64
Diuretic effect (Rattus norvegicus [18]): 135
Diuretic effect (Rattus norvegicus [19]): 69
Diuretic effect (Rattus norvegicus [20]): 4
Urine volume (Rattus norvegicus [21]): 26 mL
Urine volume (Rattus norvegicus [22]): 24 mL
Diuretic effect (Rattus norvegicus [23]): 396
Diuretic effect (Rattus norvegicus [24]): 344
Urinary level (Canis familiaris [25]): 0.42 mg
Urine volume (Rattus norvegicus [26]): 25 mL
Diuretic effect (Rattus norvegicus [27]): 73
Diuretic effect (Rattus norvegicus [28]): 79
Diuretic effect (Rattus norvegicus [29]): 72
Diuretic effect (Rattus norvegicus [30]): 235
Recovery (Canis familiaris [31]): 36.2% and 22.4%
Urine volume (Rattus norvegicus [32]): 28 mL
Diuretic effect (Rattus norvegicus [33]): 4
Diuretic effect (Rattus norvegicus [34]): 36
